Key:
[1] = target: Serotonin 3 (5-HT3) receptor; experiment: Binding affinity against 5-hydroxytryptamine 3 receptor was measured using [3H]granisetron as radioligand; type: protein-complex assay
[2] = target: 5-hydroxytryptamine receptor 1A (Bos taurus); experiment: Binding affinity against 5-hydroxytryptamine 1A receptor was measured using [3H]8-OH-DPAT as radioligand
[3] = target: 5-hydroxytryptamine receptor 1B (Rattus norvegicus, UniProt P28564); experiment: Binding affinity towards 5-hydroxytryptamine 1B receptor was measured using [3H]5-HT as radioligand
5-hydroxytryptamine receptor 1B, sequence (P28564 whole entry): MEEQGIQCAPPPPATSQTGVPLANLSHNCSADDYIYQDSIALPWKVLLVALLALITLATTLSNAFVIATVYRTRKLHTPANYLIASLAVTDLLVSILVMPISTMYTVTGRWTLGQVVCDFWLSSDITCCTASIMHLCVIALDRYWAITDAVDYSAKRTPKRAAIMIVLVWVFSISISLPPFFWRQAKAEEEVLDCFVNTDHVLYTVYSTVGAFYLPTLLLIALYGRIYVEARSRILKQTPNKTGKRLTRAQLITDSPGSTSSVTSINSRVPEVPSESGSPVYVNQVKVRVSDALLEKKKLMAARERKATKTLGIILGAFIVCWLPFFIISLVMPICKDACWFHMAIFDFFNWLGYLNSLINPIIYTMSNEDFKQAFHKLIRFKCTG
Outline: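 Rat frontal cortex and striatum membranes (0.8 mg protein/mL), 2 nM [3H]-5-OH-tryptamine, 1 μM spiperone, 50 nM mesulergine; 25 °C, 30 min; 50 mM Tris-HCl pH 7.4, 4 mM CaCl2, 10 μM pargyline. Nonspecific binding with 10 μM propranolol. Expressed as log IC50 ± SEM.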

[4] = target: 5-hydroxytryptamine receptor 2A (Bos taurus, UniProt Q75Z89); experiment: Binding affinity against 5-hydroxytryptamine 2A receptor was measured using [3H]ketanserin as radioligand
5-hydroxytryptamine receptor 2A, sequence (Q75Z89 whole entry): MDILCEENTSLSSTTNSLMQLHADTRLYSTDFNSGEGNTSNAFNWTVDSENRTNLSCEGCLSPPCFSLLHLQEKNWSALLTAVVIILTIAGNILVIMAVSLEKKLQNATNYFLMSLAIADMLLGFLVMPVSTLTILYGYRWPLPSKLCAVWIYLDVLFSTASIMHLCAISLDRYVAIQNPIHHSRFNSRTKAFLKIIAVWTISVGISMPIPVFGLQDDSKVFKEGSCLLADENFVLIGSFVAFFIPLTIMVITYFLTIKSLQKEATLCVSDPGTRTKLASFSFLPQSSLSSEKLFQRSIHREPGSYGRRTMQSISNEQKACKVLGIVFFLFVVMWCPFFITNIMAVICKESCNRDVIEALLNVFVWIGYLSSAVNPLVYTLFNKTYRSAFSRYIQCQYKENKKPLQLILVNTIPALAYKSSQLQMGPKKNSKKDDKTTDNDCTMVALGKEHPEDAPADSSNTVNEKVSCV
Outline: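 Bovine frontal cortex membranes (0.6 mg protein/mL) with 0.8 nM [3H]ketanserin and 100 nM WB4101, 37 °C for 30 min, in 50 mM Tris-HCl pH 7.4 plus 5 mM MgCl2, 10 mM NaCl, 0.5 mM EDTA, 10 μM pargyline. 10 μM spiperone defined nonspecific binding. Reported as log IC50 ± SEM.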

[5] = target: 5-hydroxytryptamine receptor 1D (Sus scrofa, UniProt P79400); experiment: Binding affinity against 5-hydroxytryptamine 1D receptor was measured using [3H]5-HT as radioligand
5-hydroxytryptamine receptor 1D, sequence (P79400 whole entry): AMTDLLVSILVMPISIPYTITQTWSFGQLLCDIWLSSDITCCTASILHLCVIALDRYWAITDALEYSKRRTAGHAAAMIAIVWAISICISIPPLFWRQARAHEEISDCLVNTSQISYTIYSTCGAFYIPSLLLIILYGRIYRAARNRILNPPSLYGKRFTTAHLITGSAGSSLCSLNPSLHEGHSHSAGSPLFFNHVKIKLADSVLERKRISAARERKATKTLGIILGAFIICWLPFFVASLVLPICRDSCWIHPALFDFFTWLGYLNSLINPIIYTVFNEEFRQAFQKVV
Outline: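 Pig frontal cortex and striatum membranes (0.8 mg protein/mL), 2 nM [3H]-5-OH-tryptamine with 1 μM spiperone and 50 nM mesulergine, 25 °C, 30 min, 50 mM Tris-HCl pH 7.4, 4 mM CaCl2, 10 μM pargyline. Nonspecific binding with 10 μM 5-HT. Expressed as log IC50 ± SEM.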

[6] = target: 5-hydroxytryptamine receptor 2C (Sus scrofa); experiment: Binding affinity against 5-Hydroxytryptamine 2C Receptor was measured using [3H]N-methyl-mesulergine as radioligand
[7] = test system: Rattus norvegicus; experiment: In Vivo 5-HT3 agonist activity in the Von Bezold-Jarisch reflex decrease in heart rate in rats at 120 (ug/kg) dose.; type: functional
Outline: (§1)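 Fasted male Crl:CD(SD)BR rats (280–320 g) under urethane (1.25 g/kg ip); heart rate from cannulated carotid artery. Compound in saline given iv via jugular cannula. Read-out is fall in heart rate as percent of pre-treatment baseline.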

[8] = test system: Rattus norvegicus; experiment: In Vivo 5-HT3 antagonist activity in the Von Bezold-Jarisch reflex in rats after intravenous dose of 120 (ug/kg); type: functional
Outline: (§2)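 Urethane-anesthetized (1.25 g/kg ip) fasted male Crl:CD(SD)BR rats; heart rate from carotid cannula. Compound in saline iv via jugular vein, usually 5 min before 5-HT bolus (30 μg/kg iv).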

[9] = test system: NG108-15; experiment: In Vitro 5-HT3 agonist activity on the [14C]guanidinium accumulation in NG 108-15 cells.; type: functional, cell-based; conditions: Murinae
Outline: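 NG 108-15 cells grown 2 days, washed, then incubated 10 min at 37 °C in HEPES buffer pH 7.4 with 10 mM guanidinium chloride, 200–250 nCi [14C]guanidinium, 10 μM substance P and drug. After ice-cold choline wash, cells dissolved in NaOH and radioactivity counted. EC50 from triplicates per concentration; mean ± SEM of three determinations.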

[10] = test system: Rattus norvegicus; experiment: In Vivo 5-HT3 antagonist activity in the Von Bezold-Jarisch reflex in rats and percent inhibition of bradycardia induced by 5-HT was reported; type: functional; conditions: read-out: ID50 (the source's name); outline: as §2
[11] = test system: Rattus norvegicus; experiment: In Vivo 5-HT3 antagonist activity in the Von Bezold-Jarisch reflex in rats at intravenous dose of 60 (ug/kg); type: functional; outline: as §2
[12] = test system: Rattus norvegicus; experiment: In Vivo 5-HT3 antagonist activity in the Von Bezold-Jarisch reflex in rats after intravenous dose of 60 (ug/kg); type: functional; outline: as §2
[13] = test system: Rattus norvegicus; experiment: In Vivo 5-HT3 agonist activity in the Von Bezold-Jarisch reflex decrease in heart rate in rats at 60 (ug/kg) dose.; type: functional; outline: as §1

Compound	-Log IC50 [1]	IC50 [2]	IC50 [3]	IC50 [4]	IC50 [5]	IC50 [6]	also measured
C=CCN1CCN(c2nc3sccc3n3cccc23)CC1	9.04						
Fc1ccc(CN2CCN(c3nc4cccnc4n4cccc34)CC2)cc1	8.58	6.76 µM	56.2 µM	43.7 µM	83.2 µM	5.25 µM	
Clc1ccc2c(c1)nc(N1CCN(Cc3ccc4c(c3)OCO4)CC1)c1cccn12	10.09	9.55 µM	14.5 µM	> 100 µM	46.8 µM	> 100 µM	
Clc1ccc2nc(N3CCN(Cc4ccccc4)CC3)c3cccn3c2c1	7.69	89.1 µM	> 100 µM	> 100 µM	> 100 µM	44.7 µM	
Cc1ccnc2c1nc(N1CCN(Cc3ccc(F)cc3)CC1)c1cccn12	< 4		70.8 µM	> 100 µM	> 100 µM		
c1ccc(N2CCN(c3nc4cccnc4n4cccc34)CC2)cc1	4.56		> 100 µM	> 100 µM	> 100 µM		
c1ccc(CN2CCN(c3nc4cccnc4n4cccc34)CC2)cc1	12.09		13.2 µM	15.1 µM			Inhibition [7]: 59%; Inhibition [8]: 40%; EC50 [9]: 0.032 µM
Clc1ccc2c(c1)nc(N1CCN(Cc3ccccc3)CC1)c1cccn12	9.54		19.1 µM	> 100 µM	> 100 µM		ED50 [10]: 0.0312 mg/kg; Inhibition [7]: 0%; EC50 [9]: 0.052 µM
c1ccc(COc2ccc3nc(N4CCN(Cc5ccccc5)CC4)c4cccn4c3n2)cc1	4.43	55 µM	> 100 µM	> 100 µM	> 100 µM	> 100 µM	
Fc1ccc(CN2CCN(c3nc4sccc4n4cccc34)CC2)cc1	8.93		> 100 µM				
Fc1ccc(CN2CCN(Cc3nc4ccccc4n4cccc34)CC2)cc1	5.59		31.6 µM	17 µM	85.1 µM		
NCCc1c[nH]c2ccc(O)cc12 [SEROTONIN]							EC50 [9]: 0.293 µM
Cc1ccnc2c1nc(N1CCN(Cc3ccccc3)CC1)c1cccn12	5.52	50.1 µM	43.7 µM	51.3 µM	> 100 µM	57.5 µM	
C=CCN1CCN(c2nc3ccc4ncccc4c3n3cccc23)CC1	7.71		19.5 µM	21.4 µM	5.75 µM		
c1cnc2c(c1)nc(N1CCNCC1)c1cccn12	8.83		0.151 µM	14.5 µM	1.7 µM		
c1cnc2ccc3nc(N4CCN(Cc5ccc6c(c5)OCO6)CC4)c4cccn4c3c2c1	7.55		58.9 µM	20 µM	39.8 µM		
COc1ccc2nc(N3CCN(Cc4ccc(F)cc4)CC3)c3cccn3c2n1	6.93	56.2 µM	> 100 µM	> 100 µM	> 100 µM	> 100 µM	
c1cc2c(N3CCNCC3)nc3ccsc3n2c1	7.92						

Compound	-Log IC50 [1]	IC50 [2]	IC50 [3]	IC50 [4]	IC50 [5]	IC50 [6]	also measured
c1ccc(CN2CCN(c3nc4ccc5ncccc5c4n4cccc34)CC2)cc1	7.51		97.7 µM	> 100 µM	> 100 µM		
c1ccc(CN2CCN(c3ncccc3-n3cccc3)CC2)cc1	7.34		26.3 µM	7.41 µM	11 µM		
Fc1ccc(CN2CCN(c3nc4cc(Cl)ccc4n4cccc34)CC2)cc1	7.71	40.7 µM	> 100 µM	> 100 µM	> 100 µM	> 100 µM	
CN1CCN(c2nc3cc(C(F)(F)F)ccc3n3cccc23)CC1	5.88						
c1cnc2c(c1)nc(N1CCN(Cc3ccc4c(c3)OCO4)CC1)c1cccn12	9.1		49 µM	45.7 µM	> 100 µM		
Clc1ccc(CN2CCN(c3nc4cccnc4n4cccc34)CC2)c(Cl)c1	5.89		77.6 µM	> 100 µM	> 100 µM		
c1ccc(CN2CCN(c3ccc4nc(N5CCN(Cc6ccccc6)CC5)c5cccn5c4n3)CC2)cc1	7.06	> 100 µM	> 100 µM	> 100 µM	> 100 µM	> 100 µM	
c1ccc(CN2CCN(c3nc4ccsc4n4cccc34)CC2)cc1	8.85						Inhibition [11]: 42%; Inhibition [7]: 40%; EC50 [9]: 0.011 µM
c1ccc(CN2CCN(c3nc4ccccc4n4cccc34)CC2)cc1	9.45		12.9 µM	10.5 µM	24 µM		Inhibition [12]: 80%; Inhibition [13]: 54%; EC50 [9]: 0.018 µM
Fc1ccc(CN2CCN(c3nc4ccccc4n4cccc34)CC2)cc1	8.62		38 µM	46.8 µM	> 100 µM		
COc1ccc2nc(N3CCN(Cc4ccccc4)CC3)c3cccn3c2n1	7.85		> 100 µM	70.8 µM	> 100 µM		
COc1ccc2c(c1)nc(N1CCN(Cc3ccc(F)cc3)CC1)c1cccn12	8.18		69.2 µM	> 100 µM	> 100 µM		ED50 [10]: 0.0754 mg/kg; Inhibition [7]: 0%; EC50 [9]: 0.104 µM
CCOC(=O)N1CCN(c2nc3cccnc3n3cccc23)CC1	4.55		> 100 µM	> 100 µM	> 100 µM		
C=CCN1CCN(c2nc3cccnc3n3cccc23)CC1	11.4	0.117 µM	0.204 µM	25.1 µM	0.955 µM	0.372 µM	
CN1CCN(c2nc3cccnc3n3cccc23)CC1	9.01	0.0977 µM	0.245 µM	7.94 µM	0.955 µM	0.275 µM	
Cc1ccc2c(c1)nc(N1CCN(Cc3ccc(F)cc3)CC1)c1cccn12	7.87	12.9 µM	10 µM	> 100 µM	> 100 µM	> 100 µM	
COc1ccc2c(c1)nc(N1CCN(CCCCn3cccn3)CC1)c1cccn12	< 4		3.55 µM	1.62 µM	> 100 µM		

Reference: ChEMBL document CHEMBL1130056, “Novel and selective partial agonists of 5-HT3 receptors. 2. Synthesis and biological evaluation of piperazinopyridopyrrolopyrazines, piperazinopyrroloquinoxalines, and piperazinopyridopyrroloquinoxalines” (J Med Chem, 1997)
